Measurements taken from ChEMBL document CHEMBL4043283, “Discovery and Preclinical Development of IIIM-290, an Orally Active Potent Cyclin-Dependent Kinase Inhibitor” (J Med Chem, 2018).
≈ marks a conversion by molar mass, not a printed value. Calls of active or inactive are those of the source. No cut-off for these calls is given here.

Legend:
Cytochrome P450 2C9 = Cytochrome P450 2C9 (Homo sapiens, UniProt P11712); assay: Inhibition of human CYP2C9 using fluorogenic substrate preincubated with co-factor for 10 mins followed by enzyme-substrate addition by fluorometric method; format: ADME
Procedure, shortened: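 Cofactor plus test item or vehicle, in triplicate, preincubated 10 min at 37 °C; prewarmed enzyme–substrate mix added and incubated at 37 °C with shaking. Quench: acetonitrile (CYP2C19, CYP3A4) or 0.25 M Tris in 60% methanol (CYP2C9, CYP2D6). Metabolite fluorescence read; % inhibition computed against enzyme controls and enzyme-free blanks.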

[1] = molecular target: Cyclin-dependent kinase 5/CDK5 activator 1 (Homo sapiens, UniProt Q00535); assay: Inhibition of CDK5/cyclin p35 (unknown origin) after 30 mins in presence of [33P]-gamma-ATP by filter binding assay; format: protein-complex assay
MIA PaCa-2 [2] = assay: Induction of apoptosis in human MIAPaCa2 cells assessed as formation of apoptotic bodies after 24 hrs by scanning electron microscopy; format: functional, cell-based
Procedure, shortened: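 Cells exposed to different compound concentrations for 24 h on coverslips, fixed in 2.5% glutaraldehyde in 0.1 M phosphate buffer pH 7.2 (4 °C, 24 h), postfixed in 1% OsO4 4 h, ethanol-dehydrated, critical-point dried with HMDS, gold-coated, imaged at 20 kV.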

[3] = Intrinsic clearance in monkey hepatocytes assessed per million cells at 3 uM after 180 mins by LC-MS/MS analysis; format: ADME, cell-based, Macaca mulatta, Hepatocyte; conditions: rhesus monkey, read-out: CLH
[4] = Growth inhibition of HGF after 48 hrs by MTT assay; format: cell-based; conditions: human, HGF cells
[5] = Oral bioavailability in BALB/c mouse at 10 mg/kg by LC-MS/MS analysis; format: ADME, organism-based; conditions: in vivo
[6] = Ratio of Cmax in Sprague-Dawley rat at 30 mg/kg, po to GI50 for human HL60 cells
MIA PaCa-2 [7] = assay: Cell cycle arrest in human MIAPaCa2 cells assessed as accumulation at S phase at 1.5 uM after 24 hrs by propidium iodide staining-based flow cytometric method (reference value: 33%); format: functional
CDK4/Cyclin D3 = CDK4/Cyclin D3 (Homo sapiens, UniProt P11802); assay: Inhibition of CDK4/cyclin D3 (unknown origin) after 30 mins in presence of [33P]-gamma-ATP by filter binding assay; format: protein-complex assay
[8] = n-octanol-PBS distribution co-efficient, log D of compound at pH 7.4 by shake flask method; format: physicochemical
[9] = Apparent permeability across basolateral to apical side in human Caco2 cells after 90 mins by LC-MS/MS analysis; format: ADME, cell-based; conditions: Caco-2
HL-60 = assay: Growth inhibition of human HL60 cells after 48 hrs by MTT assay; format: functional; conditions: HL-60, 48 h
Procedure, shortened: (§1)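 Cancer cell lines sourced from the National Cancer Institute (USA). Cells kept in appropriate growth medium at 37 °C, 95% humidity, 5% CO2. Antiproliferation read by tetrazolium (MTT) assay. GI50 values were determined only for compounds selected after an initial single-concentration screen.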

[10] = tested on: Tyrosine-protein kinase ABL1 (Homo sapiens), P00519 [Q252H]; assay: Inhibition of partial length human ABL1 Q252H mutant expressed in mammalian expression system at 0.5 uM by KINOMEscan method relative to control
Procedure, shortened: (§2)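 Competition binding screen (KINOMEscan) at 0.5 μM; primary binding read out as % of control, lower values indicating stronger interaction.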

786-0 = assay: Growth inhibition of human 786-0 cells after 48 hrs by MTT assay; format: functional; conditions: 786-0, 48 h; procedure, shortened: as §1
[11] = Tmax in Sprague-Dawley rat at 30 mg/kg, po by LC-MS/MS analysis; format: ADME, organism-based; conditions: in vivo
Salmonella typhimurium = assay: Mutagenicity in Salmonella typhimurium TA98 at 50 ug/plate in presence of liver S9 fraction by Ames test; format: toxicity; conditions: salmonella enterica subsp. enterica serovar typhimurium
[12] = Chemical stability of compound in SIF at pH 6.8 assessed as parent compound remaining after 8 hrs by HPLC method; format: physicochemical; conditions: read-out: Stability
[13] = AUC in Sprague-Dawley rat at 10 mg/kg, po by LC-MS/MS analysis; format: ADME, organism-based; conditions: in vivo
[14] = Pancreas to plasma partition coefficient, Kp of the compound in Sprague-Dawley rat at 30 mg/kg, po measured at 1 hr; format: ADME, organism-based; conditions: pancreas and plasma
MIA PaCa-2 [15] = assay: Induction of apoptosis in human MIAPaCa2 cells assessed as caspase-7 cleavage by Western blot method; format: functional, cell-based
Procedure, shortened: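 Lysate protein quantified against a BSA standard; 70 μg resolved by SDS-PAGE, transferred to PVDF overnight at 4 °C, 30 V; blocked 1 h in 5% nonfat milk/TBST; primary antibodies 2–4 h, HRP anti-mouse secondary 1 h; ECL detection on X-ray film.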

CYP3A4 [16] = molecular target: T1, CYP3A4 (Homo sapiens, UniProt P08684); assay: Inhibition of human CYP3A4 at 2 uM using fluorogenic substrate after 5 mins by fluorometric method relative to control; format: ADME; conditions: probe fluorogenic substrate
Lung = assay: Drug uptake in BALB/c mouse lung at 30 mg/kg, po after 8 hrs; format: ADME, organism-based; conditions: in vivo
[17] = Thermodynamic equilibrium solubility of compound in water after 5 hrs by shake flask method; format: physicochemical; conditions: read-out: Therm_solubility
[18] = Cmax in BALB/c mouse at 3 mg/kg, po by LC-MS/MS analysis; format: ADME, organism-based; design: dose 3 mg/kg, route oral; conditions: in vivo
[19] = Elimination half life in BALB/c mouse at 1 mg/kg, iv by LC-MS/MS analysis; format: ADME, organism-based; conditions: in vivo, read-out: beta t1/2 (converted)
[20] = Half life in BALB/c mouse at 30 mg/kg, po by LC-MS/MS analysis; format: ADME, organism-based; conditions: in vivo
[21] = molecular target: Serine/threonine-protein kinase ICK (Homo sapiens) (UniProt Q9UPZ9); assay: Inhibition of partial length wild type human ICK expressed in mammalian expression system at 0.5 uM by KINOMEscan method relative to control; procedure, shortened: as §2
MOLT-4 = assay: Antitumor activity against human MOLT4 cells xenografted in CD1 nude mouse assessed as tumor growth inhibition at 25 mg/kg, po qd administered on day 10 to 25 post tumor inoculation; format: functional, organism-based
[22] = Initial concentration in BALB/c mouse at 1 mg/kg, iv by LC-MS/MS analysis; format: ADME, organism-based; conditions: in vivo
[23] = Efflux ratio of apparent permeability across basolateral to apical side over apical to basolateral side in human Caco2 cells after 90 mins by LC-MS/MS analysis; format: ADME, cell-based; conditions: Caco-2
Procedure, shortened: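 Caco-2 monolayers cultured for 21 days. Test compound applied in HBSS buffer with 10 mM HEPES. Samples drawn from both the apical and basolateral chambers.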

[24] = Cmax in Sprague-Dawley rat at 10 mg/kg, po by LC-MS/MS analysis; format: ADME, organism-based; design: dose 10 mg/kg, route oral; conditions: in vivo
[25] = Half life in Sprague-Dawley rat at 10 mg/kg, po by LC-MS/MS analysis; format: ADME, organism-based; conditions: in vivo
CYP3A4 [26] = molecular target: T1, CYP3A4; assay: Inhibition of human CYP3A4 at 2 uM using fluorogenic substrate after 30 mins by fluorometric method relative to control; format: ADME; conditions: probe fluorogenic substrate
MIA PaCa-2 [27] = assay: Induction of apoptosis in human MIAPaCa2 cells at 1.5 uM after 24 hrs by propidium iodide staining-based flow cytometric method relative to control; format: functional
[28] = molecular target: Citron Rho-interacting kinase (Homo sapiens) (UniProt O14578); assay: Inhibition of partial length wild type human CIT expressed in bacterial expression system at 0.5 uM by KINOMEscan method relative to control; procedure, shortened: as §2
Sequence of Citron Rho-interacting kinase (Homo sapiens) (O14578 whole entry): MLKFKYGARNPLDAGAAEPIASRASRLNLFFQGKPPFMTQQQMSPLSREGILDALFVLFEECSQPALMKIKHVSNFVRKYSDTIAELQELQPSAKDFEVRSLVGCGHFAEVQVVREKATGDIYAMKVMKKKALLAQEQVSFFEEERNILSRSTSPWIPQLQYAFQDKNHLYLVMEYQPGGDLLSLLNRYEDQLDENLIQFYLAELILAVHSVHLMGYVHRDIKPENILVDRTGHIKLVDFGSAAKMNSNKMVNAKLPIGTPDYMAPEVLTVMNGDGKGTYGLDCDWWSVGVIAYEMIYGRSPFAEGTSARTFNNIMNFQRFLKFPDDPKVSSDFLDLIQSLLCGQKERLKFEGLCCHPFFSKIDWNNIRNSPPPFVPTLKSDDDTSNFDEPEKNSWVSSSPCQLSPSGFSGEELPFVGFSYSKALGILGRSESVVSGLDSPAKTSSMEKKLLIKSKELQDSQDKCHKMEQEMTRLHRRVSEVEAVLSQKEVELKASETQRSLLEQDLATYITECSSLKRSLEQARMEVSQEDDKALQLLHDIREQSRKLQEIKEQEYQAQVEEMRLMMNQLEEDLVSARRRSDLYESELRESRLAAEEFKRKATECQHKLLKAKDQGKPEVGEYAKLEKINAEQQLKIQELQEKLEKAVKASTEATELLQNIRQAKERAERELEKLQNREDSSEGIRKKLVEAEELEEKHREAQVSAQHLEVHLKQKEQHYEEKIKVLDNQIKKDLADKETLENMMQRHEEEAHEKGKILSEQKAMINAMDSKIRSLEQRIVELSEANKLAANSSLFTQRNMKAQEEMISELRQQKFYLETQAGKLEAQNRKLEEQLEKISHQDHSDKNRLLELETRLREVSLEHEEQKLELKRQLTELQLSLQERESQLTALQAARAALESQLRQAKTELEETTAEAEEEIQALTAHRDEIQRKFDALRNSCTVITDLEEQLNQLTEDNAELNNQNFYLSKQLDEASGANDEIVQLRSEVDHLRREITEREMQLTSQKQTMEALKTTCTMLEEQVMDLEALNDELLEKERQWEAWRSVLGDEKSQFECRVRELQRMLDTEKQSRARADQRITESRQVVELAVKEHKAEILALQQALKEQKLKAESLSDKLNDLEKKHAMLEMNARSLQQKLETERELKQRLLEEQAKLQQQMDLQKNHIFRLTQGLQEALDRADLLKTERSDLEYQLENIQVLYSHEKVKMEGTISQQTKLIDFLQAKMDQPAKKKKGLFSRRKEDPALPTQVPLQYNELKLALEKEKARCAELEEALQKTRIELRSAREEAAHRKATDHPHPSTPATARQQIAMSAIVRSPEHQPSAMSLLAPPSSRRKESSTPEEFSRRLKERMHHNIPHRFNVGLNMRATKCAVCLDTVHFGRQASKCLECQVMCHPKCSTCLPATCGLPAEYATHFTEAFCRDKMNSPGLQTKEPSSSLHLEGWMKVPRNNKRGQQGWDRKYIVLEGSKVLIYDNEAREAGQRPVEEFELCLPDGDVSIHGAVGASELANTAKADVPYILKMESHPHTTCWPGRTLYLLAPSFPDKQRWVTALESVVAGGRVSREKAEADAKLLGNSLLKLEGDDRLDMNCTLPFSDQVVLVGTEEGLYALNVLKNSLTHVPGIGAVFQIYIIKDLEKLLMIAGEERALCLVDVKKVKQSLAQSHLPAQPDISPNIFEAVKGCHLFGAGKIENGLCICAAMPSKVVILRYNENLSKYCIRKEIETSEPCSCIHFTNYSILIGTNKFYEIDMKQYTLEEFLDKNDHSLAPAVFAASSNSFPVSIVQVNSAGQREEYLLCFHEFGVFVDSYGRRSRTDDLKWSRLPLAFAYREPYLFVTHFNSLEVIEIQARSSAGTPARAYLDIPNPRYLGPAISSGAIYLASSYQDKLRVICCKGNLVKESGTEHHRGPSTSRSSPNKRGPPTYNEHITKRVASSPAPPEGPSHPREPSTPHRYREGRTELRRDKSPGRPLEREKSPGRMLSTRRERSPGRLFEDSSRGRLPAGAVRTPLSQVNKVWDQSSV

T1 sequence (P08684 whole entry): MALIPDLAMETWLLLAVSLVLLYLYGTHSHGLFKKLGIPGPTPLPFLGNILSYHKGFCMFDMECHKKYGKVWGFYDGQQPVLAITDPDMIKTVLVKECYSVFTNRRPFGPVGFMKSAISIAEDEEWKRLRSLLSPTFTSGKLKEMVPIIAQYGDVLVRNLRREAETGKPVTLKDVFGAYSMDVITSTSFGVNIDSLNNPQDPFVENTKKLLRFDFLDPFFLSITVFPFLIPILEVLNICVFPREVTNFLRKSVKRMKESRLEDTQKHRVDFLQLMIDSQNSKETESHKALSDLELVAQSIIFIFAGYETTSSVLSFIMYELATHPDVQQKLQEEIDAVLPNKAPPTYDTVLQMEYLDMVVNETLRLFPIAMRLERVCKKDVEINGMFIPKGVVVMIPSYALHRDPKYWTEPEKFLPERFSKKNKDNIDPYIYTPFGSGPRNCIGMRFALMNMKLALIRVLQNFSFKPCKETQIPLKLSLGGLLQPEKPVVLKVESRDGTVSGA
Sequence of Cyclin-dependent kinase 5/CDK5 activator 1 (Q00535 whole entry): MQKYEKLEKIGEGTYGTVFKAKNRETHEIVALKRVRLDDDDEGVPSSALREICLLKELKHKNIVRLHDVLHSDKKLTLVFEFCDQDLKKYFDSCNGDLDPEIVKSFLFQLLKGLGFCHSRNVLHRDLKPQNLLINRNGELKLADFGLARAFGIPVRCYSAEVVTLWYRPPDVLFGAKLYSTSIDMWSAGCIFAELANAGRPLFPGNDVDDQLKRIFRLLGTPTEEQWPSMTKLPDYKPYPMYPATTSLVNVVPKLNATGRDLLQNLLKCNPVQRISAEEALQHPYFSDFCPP
Sequence of Cyclin-dependent kinase 5/CDK5 activator 1 (Q15078 whole entry, further chain): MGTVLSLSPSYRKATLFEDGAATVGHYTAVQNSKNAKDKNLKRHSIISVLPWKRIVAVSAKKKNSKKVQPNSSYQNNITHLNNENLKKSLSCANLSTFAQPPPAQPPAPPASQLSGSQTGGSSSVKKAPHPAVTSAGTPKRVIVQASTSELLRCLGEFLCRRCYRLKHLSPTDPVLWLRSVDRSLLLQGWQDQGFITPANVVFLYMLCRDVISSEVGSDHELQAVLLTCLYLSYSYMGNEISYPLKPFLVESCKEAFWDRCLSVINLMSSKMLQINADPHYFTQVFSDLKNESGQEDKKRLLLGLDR
Sequence of Serine/threonine-protein kinase ICK (Homo sapiens) (Q9UPZ9 whole entry): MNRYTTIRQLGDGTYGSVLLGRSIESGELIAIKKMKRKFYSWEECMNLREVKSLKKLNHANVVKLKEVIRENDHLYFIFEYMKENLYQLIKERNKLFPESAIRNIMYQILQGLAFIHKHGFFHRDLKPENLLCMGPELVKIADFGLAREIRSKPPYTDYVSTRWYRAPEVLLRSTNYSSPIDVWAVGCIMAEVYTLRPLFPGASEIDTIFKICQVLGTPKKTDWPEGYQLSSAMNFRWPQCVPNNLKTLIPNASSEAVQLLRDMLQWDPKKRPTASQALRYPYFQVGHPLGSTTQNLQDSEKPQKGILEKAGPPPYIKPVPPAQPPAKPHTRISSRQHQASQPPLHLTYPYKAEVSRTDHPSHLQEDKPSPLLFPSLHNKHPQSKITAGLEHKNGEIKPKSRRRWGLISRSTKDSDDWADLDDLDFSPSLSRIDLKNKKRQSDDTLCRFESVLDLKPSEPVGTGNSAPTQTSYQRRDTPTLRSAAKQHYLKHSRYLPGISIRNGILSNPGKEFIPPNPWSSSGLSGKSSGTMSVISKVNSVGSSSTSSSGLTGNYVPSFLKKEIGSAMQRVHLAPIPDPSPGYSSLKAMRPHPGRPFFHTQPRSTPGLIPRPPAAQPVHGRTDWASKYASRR
Sequence of CDK4/Cyclin D3 (P11802 whole entry): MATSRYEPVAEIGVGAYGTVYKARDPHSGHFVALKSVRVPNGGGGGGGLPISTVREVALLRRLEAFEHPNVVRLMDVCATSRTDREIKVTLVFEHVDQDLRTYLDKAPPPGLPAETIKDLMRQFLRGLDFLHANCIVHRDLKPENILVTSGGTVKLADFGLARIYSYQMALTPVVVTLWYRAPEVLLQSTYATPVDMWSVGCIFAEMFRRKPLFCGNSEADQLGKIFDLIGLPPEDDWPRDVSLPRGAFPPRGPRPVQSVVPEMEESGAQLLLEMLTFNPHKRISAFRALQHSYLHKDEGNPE
Sequence of CDK4/Cyclin D3 (P30281 whole entry, further chain): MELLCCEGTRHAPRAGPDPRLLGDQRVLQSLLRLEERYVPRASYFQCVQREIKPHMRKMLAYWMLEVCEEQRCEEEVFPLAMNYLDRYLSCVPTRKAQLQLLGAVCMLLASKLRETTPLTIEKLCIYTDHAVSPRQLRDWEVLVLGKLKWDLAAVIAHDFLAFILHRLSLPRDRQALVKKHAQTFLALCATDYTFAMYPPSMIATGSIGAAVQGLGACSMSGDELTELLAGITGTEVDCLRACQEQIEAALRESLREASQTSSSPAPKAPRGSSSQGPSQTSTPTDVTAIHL
Sequence of Cytochrome P450 2C9 (P11712 whole entry): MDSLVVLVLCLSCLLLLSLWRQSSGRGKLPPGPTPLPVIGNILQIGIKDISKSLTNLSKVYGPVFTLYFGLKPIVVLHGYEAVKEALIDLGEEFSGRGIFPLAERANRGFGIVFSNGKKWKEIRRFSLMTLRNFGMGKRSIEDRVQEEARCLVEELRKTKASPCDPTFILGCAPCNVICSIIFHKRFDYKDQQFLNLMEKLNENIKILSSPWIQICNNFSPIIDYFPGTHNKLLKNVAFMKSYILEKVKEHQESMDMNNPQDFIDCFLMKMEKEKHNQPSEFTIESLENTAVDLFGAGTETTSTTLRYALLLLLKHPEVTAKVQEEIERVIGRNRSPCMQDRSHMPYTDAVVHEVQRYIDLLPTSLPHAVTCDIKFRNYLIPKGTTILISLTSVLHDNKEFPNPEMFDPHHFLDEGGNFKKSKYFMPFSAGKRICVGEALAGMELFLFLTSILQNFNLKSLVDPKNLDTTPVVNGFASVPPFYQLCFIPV

CN1CC[C@H](c2c(O)cc(O)c3c(=O)cc(/C=C/c4c(Cl)cccc4Cl)oc23)[C@H](O)C1
IC50 (Cytochrome P450 2C9): > 20000 nM
IC50 [1]: 15.7 nM
Activity (MIA PaCa-2 [2]): Active
hepatocyte CLint at 3 µM [3]: 10.6 µL/min/1e6 cells
GI50 at 48 h [4]: 18000 nM
bioavailability [5]: 70.7%
Ratio [6]: 4
Activity (MIA PaCa-2 [7]): 33%
IC50 (CDK4/Cyclin D3): 22.5 nM
logD [8]: 1.65
Papp B→A at 1.5 h [9]: 3.9 ×10⁻⁶ cm/s
GI50 (HL-60): 900 nM
inhibition [10]: > 98%
GI50 (786-0): 6000 nM
Tmax [11]: 1 h
Activity (Salmonella typhimurium): Non-Toxic
remaining at 8 h [12]: 100%
AUC [13]: 5.68 µM·h
Kp at 1 h [14]: 4.1
Activity (MIA PaCa-2 [15]): Dose-dependent effect
inhibition at 5 min, 2 µM (CYP3A4 [16]): 30%
Drug uptake (Lung): Active
solubility thermodynamic at 5 h [17]: 20.3 µg/mL (≈ 43.9 µM)
Cmax [18]: 216 nM
half-life [19]: 5.46 h
half-life [20]: 3.62 h
inhibition [21]: > 98%
TGI (MOLT-4): inactive
C0 [22]: 859 ng/mL
efflux ratio at 1.5 h [23]: 1.8
Cmax [24]: 900 nM
half-life [25]: 5.16 h
inhibition at 0.5 h, 2 µM (CYP3A4 [26]): 40%
Activity (MIA PaCa-2 [27]): 1.9%
inhibition [28]: > 98%
